ChEMBL document CHEMBL1275301, “Antihypertensive activity of newer 1,4-dihydro-5-pyrimidine carboxamides: synthesis and pharmacological evaluation” (2010)
Calls of active or inactive are those of the source. The rule behind the calls is not given here.

Tests used:
Rattus norvegicus [1] = assay: Antihypertensive activity against DOCA-salt induced hypertension in albino rat assessed as reduction in systolic blood pressure at 10 mg/kg, po up to 360 mins by tail-cuff method; type: functional, organism-based; set-up: dose 10 mg/kg; conditions: Artery
Summary of the method: (§1)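 Rats given DOCA 20 mg/kg s.c. twice weekly in olive oil for 4 weeks, with 1% w/v NaCl as drinking water, reaching systolic 160–180 mm Hg. Rats were trained in restrainer and tail-cuff sessions. Compounds in 0.5% CMC were dosed at 10 mg/kg by oral feeding needle, with vehicle and nifedipine groups. BP was read before dosing and after, with the tail warmed at 37 °C for 2–5 min. Each compound was run three times in one week and readings averaged.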

Rattus norvegicus [2] = assay: Antihypertensive activity against DOCA-salt induced hypertension in albino rat assessed as reduction in systolic blood pressure at 10 mg/kg, po after 900 mins by tail-cuff method; type: functional; conditions: Artery, 15 h; summary of the method: as §1
Rattus norvegicus [3] = assay: Antihypertensive activity against DOCA-salt induced hypertension in albino rat assessed as reduction in systolic blood pressure at 10 mg/kg, po after 720 mins by tail-cuff method; type: functional; conditions: Artery, 12 h; summary of the method: as §1
Rattus norvegicus [4] = assay: Antihypertensive activity against DOCA-salt induced hypertension in albino rat assessed as reduction in systolic blood pressure at 10 mg/kg, po after 600 mins by tail-cuff method; type: functional; conditions: Artery, 10 h; summary of the method: as §1
Rattus norvegicus [5] = assay: Antihypertensive activity against DOCA-salt induced hypertension in albino rat assessed as reduction in systolic blood pressure at 10 mg/kg, po after 360 mins by tail-cuff method; type: functional; conditions: Artery, 6 h; summary of the method: as §1
Rattus norvegicus [6] = assay: Antihypertensive activity against DOCA-salt induced hypertension in albino rat assessed as reduction in systolic blood pressure at 10 mg/kg, po after 300 mins by tail-cuff method; type: functional; conditions: Artery, 5 h; summary of the method: as §1
Rattus norvegicus [7] = assay: Antihypertensive activity against DOCA-salt induced hypertension in albino rat assessed as reduction in systolic blood pressure at 10 mg/kg, po after 240 mins by tail-cuff method; type: functional; conditions: Artery, 4 h; summary of the method: as §1
Rattus norvegicus [8] = assay: Antihypertensive activity against DOCA-salt induced hypertension in albino rat assessed as reduction in systolic blood pressure at 10 mg/kg, po after 180 mins by tail-cuff method; type: functional; conditions: Artery, 3 h; summary of the method: as §1
Rattus norvegicus [9] = assay: Antihypertensive activity against DOCA-salt induced hypertension in albino rat assessed as reduction in systolic blood pressure at 10 mg/kg, po after 120 mins by tail-cuff method; type: functional; conditions: Artery, 2 h; summary of the method: as §1
Rattus norvegicus [10] = assay: Antihypertensive activity against DOCA-salt induced hypertension in albino rat assessed as reduction in systolic blood pressure at 10 mg/kg, po after 60 mins by tail-cuff method; type: functional; conditions: Artery, 1 h; summary of the method: as §1
Rattus norvegicus [11] = assay: Antihypertensive activity against DOCA-salt induced hypertension in albino rat assessed as reduction in systolic blood pressure at 10 mg/kg, po after 30 mins by tail-cuff method; type: functional; conditions: Artery, 0.5 h; summary of the method: as §1
Rattus norvegicus [12] = assay: Antihypertensive activity against DOCA-salt induced hypertension in albino rat assessed as reduction in systolic blood pressure at 10 mg/kg, po after 15 mins by tail-cuff method; type: functional; conditions: Artery, 0.25 h; summary of the method: as §1

| Compound | Activity (Rattus norvegicus [1]) | inhibition in vivo at 10 mg/kg (Rattus norvegicus [2]) [%] | inhibition in vivo at 10 mg/kg (Rattus norvegicus [3]) [%] | inhibition in vivo at 10 mg/kg (Rattus norvegicus [4]) [%] | inhibition in vivo at 10 mg/kg (Rattus norvegicus [5]) [%] | inhibition in vivo at 10 mg/kg (Rattus norvegicus [6]) [%] | inhibition in vivo at 10 mg/kg (Rattus norvegicus [7]) [%] | inhibition in vivo at 10 mg/kg (Rattus norvegicus [8]) [%] | inhibition in vivo at 10 mg/kg (Rattus norvegicus [9]) [%] | inhibition in vivo at 10 mg/kg (Rattus norvegicus [10]) [%] | inhibition in vivo at 10 mg/kg (Rattus norvegicus [11]) [%] | inhibition in vivo at 10 mg/kg (Rattus norvegicus [12]) [%] |
| --- | --- | --- | --- | --- | --- | --- | --- | --- | --- | --- | --- | --- |
| CC1=C(C(=O)Nc2ccc([N+](=O)[O-])cc2)C(c2cccc([N+](=O)[O-])c2)N=C(SCc2ccccc2)N1 (centres undefined) | Active | 14.9 | 17.5 | 27.2 | 32.5 | 25.6 | 21 | 16.5 | 10.3 | 7.7 | 4.1 | 2.6 |
| CC1=C(C(=O)Nc2ccc([N+](=O)[O-])cc2)C(c2cccc([N+](=O)[O-])c2)N=C(SCc2ccccc2Cl)N1 (centres undefined) | Active | 7.2 | 11.3 | 13.3 | 17.5 | 15.9 | 12.8 | 9.3 | 7.7 | 6.7 | 3.6 | 2.1 |
| COc1ccc(C2N=C(SCc3ccc(F)cc3)NC(C)=C2C(=O)Nc2ccc(Br)cc2)cc1 (centres undefined) | Active | 15.4 | 19.1 | 24.1 | 33.5 | 26.2 | 22.1 | 17 | 12.9 | 8.7 | 6.2 | 3.6 |
| CC1=C(C(=O)Nc2ccc(F)cc2)C(c2ccc([N+](=O)[O-])cc2)N=C(SCc2ccccc2)N1 (centres undefined) | Active | 21 | 27.3 | 32.3 | 38.7 | 38.5 | 32.3 | 23.7 | 18 | 12.3 | 7.2 | 3.1 |
| CC1=C(C(=O)Nc2ccc(Br)cc2)C(c2ccc(Cl)cc2Cl)N=C(SCc2ccccc2Cl)N1 (centres undefined) | Active | 16.4 | 20.6 | 24.6 | 38.1 | 36.4 | 28.7 | 22.2 | 16 | 11.8 | 5.7 | 3.1 |
| CC1=C(C(=O)Nc2ccc([N+](=O)[O-])cc2)C(c2ccc(Br)cc2)N=C(SCc2ccccc2Cl)N1 (centres undefined) | Active | 4.1 | 6.7 | 9.7 | 13.9 | 16.9 | 15.4 | 11.3 | 7.7 | 6.7 | 3.6 | 1.5 |
| CC1=C(C(=O)Nc2ccc([N+](=O)[O-])cc2)C(c2cccc([N+](=O)[O-])c2)N=C(SCc2ccc(Cl)cc2)N1 (centres undefined) | Active | 12.3 | 15.5 | 26.2 | 33 | 24.1 | 20 | 14.9 | 12.4 | 6.7 | 3.1 | 2.1 |
